Measurements as given in ChEMBL document CHEMBL1212700, “Small-molecule aggregates inhibit amyloid polymerization” (Nat Chem Biol, 2008).
Activity calls are given as the source filed them. No cut-off for these calls is given here.

Key:
[1] = biological target: T1, Eukaryotic peptide chain release factor GTP-binding subunit (Saccharomyces cerevisiae) (UniProt P05453); conditions: at 50 µM
T1 sequence (whole entry): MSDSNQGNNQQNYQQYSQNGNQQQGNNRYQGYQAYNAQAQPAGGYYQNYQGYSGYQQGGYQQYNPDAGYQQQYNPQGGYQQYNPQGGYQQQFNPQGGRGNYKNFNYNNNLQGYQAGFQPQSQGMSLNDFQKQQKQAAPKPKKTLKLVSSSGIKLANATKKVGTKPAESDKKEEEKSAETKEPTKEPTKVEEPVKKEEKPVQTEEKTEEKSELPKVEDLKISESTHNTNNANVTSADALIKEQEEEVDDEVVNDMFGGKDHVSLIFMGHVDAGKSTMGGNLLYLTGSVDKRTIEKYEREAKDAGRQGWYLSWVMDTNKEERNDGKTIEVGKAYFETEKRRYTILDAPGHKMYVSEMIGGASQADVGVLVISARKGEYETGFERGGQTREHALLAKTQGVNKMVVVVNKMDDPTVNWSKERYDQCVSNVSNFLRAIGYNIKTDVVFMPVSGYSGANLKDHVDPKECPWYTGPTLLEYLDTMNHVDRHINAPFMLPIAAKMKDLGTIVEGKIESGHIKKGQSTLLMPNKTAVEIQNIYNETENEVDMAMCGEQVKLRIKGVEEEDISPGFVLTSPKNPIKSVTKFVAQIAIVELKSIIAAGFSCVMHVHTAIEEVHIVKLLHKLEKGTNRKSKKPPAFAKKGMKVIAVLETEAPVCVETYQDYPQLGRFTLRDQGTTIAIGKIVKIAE

[2] = biological target: T1, Eukaryotic peptide chain release factor GTP-binding subunit (Saccharomyces cerevisiae); conditions: at 50 µM; remark: listed apart in the source
[3] = Inhibition of Beta-lactamase at 25 uM by nitrocefin hydrolysis assay
[4] = Inhibition of Beta-lactamase at 25 uM in presence of 0.01% Triton X-100 by nitrocefin hydrolysis assay
[5] = organism: Mus musculus; conditions: at 50 µM
[6] = Inhibition of Beta-lactamase at 50 uM in presence of 0.01% Triton X-100 by nitrocefin hydrolysis assay
[7] = organism: Mus musculus; assay: Inhibition of mouse prion protein (89-230) assessed as inhibition of amyloid polymerization at 25 uM by thioflavin T fluorescence assay relative to untreated control
Summary of the method: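 Mouse prion protein (recMoPrP) fibrillization monitored by thioflavin T fluorescence; reactions contained 3 M urea.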

[8] = Inhibition of Beta-lactamase at 50 uM by nitrocefin hydrolysis assay
[9] = biological target: T1, Eukaryotic peptide chain release factor GTP-binding subunit (Saccharomyces cerevisiae); assay: Inhibition of yeast prion protein Sup35 infection of PSI yeast spheroplast cells at 200 uM
Summary of the method: (§1)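 Yeast made infection-competent by enzymatic digestion of the cell wall, then exposed to Sup35 prion with compound; infectivity scored. EC50 derived from a 40–200 μM concentration series.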

[10] = biological target: T1, Eukaryotic peptide chain release factor GTP-binding subunit (Saccharomyces cerevisiae); assay: Inhibition of polyhistidine tagged yeast prion protein Sup35 expressed in Escherichia coli BL21 (DE3) assessed as inhibition of amyloid polymerization preincubation of seed fibers and compound for 5 mins at 100 uM by thioflavin T fluorescence assay relative to untreated control
[11] = biological target: T1, Eukaryotic peptide chain release factor GTP-binding subunit (Saccharomyces cerevisiae); assay: Inhibition of polyhistidine tagged yeast prion protein Sup35 expressed in Escherichia coli BL21 (DE3) assessed as inhibition of amyloid polymerization at 100 uM by thioflavin T fluorescence assay relative to untreated control
Summary of the method: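 Sup35 fibrillization followed by thioflavin T fluorescence in seeded and unseeded polymerization reactions. For BSA lines, BSA added from a 20 mg ml−1 solution to a final 5 mg ml−1. Inhibition is relative to untreated reactions.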

[12] = biological target: T1, Eukaryotic peptide chain release factor GTP-binding subunit (Saccharomyces cerevisiae); assay: Inhibition of yeast prion protein Sup35 infection of PSI yeast spheroplast cells at 100 uM
Summary of the method: as §1

[13] = biological target: T1, Eukaryotic peptide chain release factor GTP-binding subunit (Saccharomyces cerevisiae); assay: Inhibition of polyhistidine tagged yeast prion protein Sup35 expressed in Escherichia coli BL21 (DE3) assessed as inhibition of amyloid polymerization at 50 uM in presence of 5% seed fibres by thioflavin T fluorescence assay relative to untreated control
Summary of the method: (§2)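 Seeded Sup35 polymerization read by thioflavin T fluorescence, with seed at 0.5%, 1% or 5% and compound at fixed 50 μM. Preincubation line: 5-min preincubation before polymerization.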

[14] = system: Saccharomyces cerevisiae; assay: Toxicity in PSI yeast spheroplast cells infected with yeast prion protein Sup35; format: organism-based
[15] = biological target: T1, Eukaryotic peptide chain release factor GTP-binding subunit (Saccharomyces cerevisiae); assay: Inhibition of polyhistidine tagged yeast prion protein Sup35 expressed in Escherichia coli BL21 (DE3) assessed as inhibition of amyloid polymerization at 50 uM in presence of 0.5% seed fibres by thioflavin T fluorescence assay relative to untreated control
Summary of the method: as §2

[16] = biological target: T1, Eukaryotic peptide chain release factor GTP-binding subunit (Saccharomyces cerevisiae); assay: Inhibition of polyhistidine tagged yeast prion protein Sup35 expressed in Escherichia coli BL21 (DE3) assessed as inhibition of amyloid polymerization at 50 uM in presence of 1% seed fibres by thioflavin T fluorescence assay relative to untreated control
Summary of the method: as §2

[17] = Inhibition of dynamic light scattering at 25 uM by thioflavin T fluorescence assay relative to untreated control; format: physicochemical
Summary of the method: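 Sup35 fibrillization was tracked by dynamic light scattering, which served as a check against spectroscopic interference in the thioflavin T fluorescence read-out. Inhibition was scored against the reaction without compound.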

[18] = Inhibition of Beta-lactamase at 30 uM by nitrocefin hydrolysis assay
[19] = Inhibition of Beta-lactamase at 30 uM in presence of 0.01% Triton X-100 by nitrocefin hydrolysis assay

| SMILES | inhibition [1] [%] | inhibition [2] [%] | inhibition [5] [%] | inhibition [7] [%] | inhibition [9] | inhibition [10] [%] | inhibition [11] [%] | further results |
| --- | --- | --- | --- | --- | --- | --- | --- | --- |
| Oc1c(I)cc(Cl)c2cccnc12 | 0 | 54.7 | 0 |  |  |  |  | inhibition [3]: 51.6%; inhibition [4]: 6.4% |
| OC(Cn1cncn1)(Cn1cncn1)c1ccc(F)cc1F | 9 | 0 | 5.9 |  |  |  |  |  |
| O=C1NC(=O)c2cc(Nc3ccccc3)c(Nc3ccccc3)cc21 | 44.7 | 87.1 |  | 73.6 | Active |  |  | inhibition [6]: 0.7%; inhibition [8]: 97% |
| COC(=O)C1=C(C)NC(C)=C(C(=O)OCCN(C)Cc2ccccc2)C1c1cccc([N+](=O)[O-])c1 (configuration not stated) | 0 | 61.5 | 22.7 |  | Active | 88 | 55 | inhibition [12]: 50% |
| Clc1ccccc1C(c1ccccc1)(c1ccccc1)n1ccnc1 [CLOTRIMAZOLE] | 5.6 | 62.7 |  | 21.5 |  | 94 | 79 | inhibition [13]: 30%; Activity [14]: Toxic; inhibition [15]: 99%; inhibition [16]: 95%; inhibition (INH) [17]: 98% |
| O=c1cc(-c2ccccc2)oc2cc(O)c(O)c(O)c12 | 17.6 | 95.4 | 34.3 |  | Active |  |  | inhibition [18]: 51.8%; inhibition [19]: 0% |
